Assay results reported in ChEMBL document CHEMBL1153954, “Promiscuous aggregate-based inhibitors promote enzyme unfolding” (J Med Chem, 2009).
Activity calls are given as the source filed them. No cut-off for these calls is given here.

Biological target: AmpC (Escherichia coli) (UniProt Q83TT7)
Assay: Inhibition of Escherichia coli AmpC assessed as induction of protein unfolding measured by trypsin mediated degradation of compound-AmpC enzyme complex at 250 uM after 15 mins by gel electrophoresis
In short: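 AmpC β-lactamase (0.5 μM) in 50 mM KPi, pH 7.0, with or without aggregator at 250 μM (1% DMSO final). Trypsin (0.01 or 0.025 mg/mL) added after 5 min. Digestion ran at room temperature for 0 min to 4 h. Samples were boiled 2 min in DTT-containing loading buffer, run on SDS-PAGE, and the β-lactamase band was scored against compound-free enzyme.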

Chain of AmpC (Escherichia coli) (Q83TT7 as listed by the source): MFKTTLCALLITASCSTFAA

O=S(=O)(O)c1cc(O)c(/N=N/c2ccc3ccccc3c2O)c2ccccc12
Activity: Active
